ChEMBL document CHEMBL4513216, “Probing the Open Global Health Chemical Diversity Library for Multistage-Active Starting Points for Next-Generation Antimalarials” (ACS Infect Dis, 2020)

Test: Toxicity liver stage against HepG2, at 10uM
Format: cell-based
Design: test concentration 10 uM, cell line HepG2-A16-CD81EGFP
Conditions: human, HepG2-A16-CD81EGFP cells; read-out: INHIBITION
In short: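 Uninfected HepG2-A16-CD81EGFP cells, 3 × 10^3 per well, 1536-well, plated on prespotted compound at 10 μM final, parasite-free screening media added to match infected plates; puromycin 10 μM positive, DMSO 0.5% negative; run in parallel with 48 h PbLuc assay at 37 °C, 5% CO2; viability by CellTiter-Glo luminescence, normalized to controls.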

| SMILES | cytotoxicity at 10 µM [%] |
| --- | --- |
| Cc1ccc(Cl)cc1N1CCC(CNC(=O)CC(F)(F)F)C1 (centres undefined) | -9.7 |
| O=C(c1ccc[nH]1)N1CCCC1c1nc(-c2ccccc2)n[nH]1 (centres undefined) | 2.57 |
| Cc1nn(C)cc1C(=O)N1CCCC(n2cncn2)C1 (centres undefined) | -3.27 |
| CCN1Cc2ccccc2CC2(CCN(C)CC2)C1=O | 14.3 |
| CC(=O)NCc1noc2c1CN(Cc1cnn(C)c1)CC2 | -1.71 |
| COc1ccc(N(Cc2ccco2)C(=O)COC(C)C)cc1F | -1.63 |
| Cc1ccc2c(c1)C(N1CCOCC1)CC21CCNCC1 (centres undefined) | -116 |
| COc1cc(C)c(C)cc1S(=O)(=O)NCC(O)c1cccn1C (centres undefined) | -6.19 |
| CCOCC(=O)NCCc1ccc(I)s1 | -4.76 |
| O=C(O)C1CCCN(C(=O)CCn2ccc3c(Cl)cccc32)C1 (centres undefined) | 11 |
| Cc1ccc(CN2CC3(CCN(C(=O)C4CC4)CC3)CC2C(=O)O)o1 (centres undefined) | 1.52 |
| CC1(C)CN(C(CNS(C)(=O)=O)c2ccc(Cl)cc2)CCO1 (centres undefined) | 9.12 |
| CCOCCCn1c(NC(=O)c2cc(C)on2)nc2ccccc21 | -31.3 |
| CCN1CCN(Cc2c(C3CCCC3)[nH]c3ncccc23)CC1 | 13.1 |
| Cc1noc(C)c1C(=O)N1CCCC1c1c(C)nn(C)c1C (centres undefined) | -5.68 |
| O=C1N(CCCc2ccccc2)CCCC1(O)CNCC1CCCCC1 (centres undefined) | -0.106 |
| CC(Nc1ccc(CCN2CCCCC2)cc1)C(=O)N(C)CCC#N (centres undefined) | 7.61 |
| CN(CCN(C)S(=O)(=O)CC1CCOCC1)c1ccccc1 | -9.65 |
| Cc1ncsc1C(=O)N1CCC(O)(CN2CCc3ccccc3C2)C1 (centres undefined) | -8.11 |
| c1csc(-c2noc(C3CN(Cc4ccc5c(c4)CCO5)C3)n2)c1 | -8.2 |
| OCCc1cc(CC2(NCc3ccncc3)COC2)no1 | -3.56 |

| SMILES | cytotoxicity at 10 µM [%] |
| --- | --- |
| COc1ccc(C(=O)N(Cc2cnn(C)c2)C(C)C)cc1Br | -9.02 |
| CCN1CCC2(CC1)NC(=O)c1cc(Br)ccc1-n1nnnc12 | 1.47 |
| Cc1cnn(CC2CCCN2C(=O)Cc2cccs2)c1 (centres undefined) | -0.704 |
| Cc1ccc(C)c(S(=O)(=O)CCNC2CCc3ncnn3C2)c1 (centres undefined) | -30.6 |
| Cc1ccc(NCCCNc2nccc(-c3cn(C)nc3C)n2)nc1 | 14.5 |
| Cc1ccc(C2(O)CCN(C(=O)CCn3c(C)cccc3=O)CC2)nc1 | -9.02 |
| CCOc1ccnc(N[C@@H](Cc2ccccc2)C(N)=O)n1 | 10.7 |
| c1csc(CCC2CCCCN2Cc2noc(C3CC3)n2)c1 (centres undefined) | 0.562 |
| Cc1nnc(CN2CCN(CC(O)c3ccccc3)CC2)o1 (centres undefined) | -18.9 |
| O=C(c1cccnc1)N1CCn2nnc(COc3cccnc3)c2C1 | 3.34 |
| Cc1ncc(CN(C)C2CCCN(Cc3noc(C4CC4)n3)C2)s1 (centres undefined) | -13.5 |
| Cc1nc(CN2CCCC(N(C)CCCc3ccccc3)C2)no1 (centres undefined) | -0.704 |
| O=C([C@@H]1COC[C@H]2CN(c3ccncn3)C[C@H]21)N1CCCCO1 | -132 |
| Cc1nc(CN2CCC(c3cc(N4CCCC4)ncn3)CC2)cs1 | -159 |
| O=C(NCc1ccoc1)Nc1ccc(CN2CCOC2=O)cc1 | 14.1 |
| O=C(C1CCOC1)N1CCC2(CCNCC2)C1 (centres undefined) | 7.62 |
| O=C(C1CCCO1)N1CCc2ncnc(NC3CCC3)c2CC1 (centres undefined) | -5.16 |
| Cc1cccc2c(=O)c(C(=O)N3CCCC4(CN(C)C(=O)O4)C3)c[nH]c12 (centres undefined) | 10.5 |
| O=C(COCC1CC1)N1CCCC(n2cncn2)C1 (centres undefined) | -3.54 |
| CN1CC2(CCNCC2)COc2ccccc2S1(=O)=O | 4.58 |
| c1cnc(N2CCCC(Cc3nccs3)C2)nc1 (centres undefined) | 0.45 |

| SMILES | cytotoxicity at 10 µM [%] |
| --- | --- |
| CC(=O)N(C)Cc1ccccc1NC(=O)c1ccccc1C | 1.18 |
| CC(C)C1CN(c2ncc(F)cn2)CCC(=O)N1Cc1ccc(F)cc1 (centres undefined) | 16.9 |
| CNC(=O)CS(=O)(=O)C1CCN(S(=O)(=O)c2ccccc2Cl)CC1 | 11.7 |
| CC(=O)c1cccc(OCC(=O)NS(=O)(=O)c2cccs2)c1 | -10.5 |
| CC(CN1CCOCC1)NC(=O)NCCc1ccc(Cl)s1 (centres undefined) | -8.36 |
| Cc1oncc1C(=O)N1CCC2(CCN(Cc3cccc(F)c3)C2=O)C1 (centres undefined) | -142 |
| Cn1c(CN2CCOC(Cn3cncn3)C2)nc2ccccc21 (centres undefined) | -4.76 |
| CCCC(=O)N1CCC(C(=O)NCCN2CCC(C)CC2)CC1 | -2.6 |
| Nc1ncnc2nc(C3CCCCN3)ccc12 (centres undefined) | 5.74 |
| Cc1cnc(C(=O)N2CCCCC2c2nc(C)cs2)cn1 (centres undefined) | -15.3 |
| Cc1cccnc1CC(C)N(C)Cc1cccs1 (centres undefined) | -12.4 |
| CCn1ccc(-c2nnc(SCC(=O)NCC(C)C)n2CC)n1 | 5.44 |
| Cc1cc(CN2CCOC(CN(C)c3cccnn3)C2)no1 (centres undefined) | 8.23 |
| COc1ccc2c(c1)CC(C1CCOCC1)N(C(=O)c1ccn(C)n1)C2 (centres undefined) | 1.78 |
| Clc1ccccc1C1(c2ccnc(-c3ncccn3)n2)CCNCC1 | -6.28 |
| Cc1ccccc1NS(=O)(=O)c1ccc(C(=O)O)cc1F | 7.94 |
| O=C1NC2(CCN(Cc3ccccc3Cl)CC2)CC1c1ccccc1 (centres undefined) | -49.2 |
| O=C(CO)N1CCN(C(=O)c2coc3ccccc23)CC1 | 3.16 |
| CN(Cc1csc2ccccc12)C(=O)NC1CCS(=O)(=O)C1 (centres undefined) | -42.1 |
| CC(=O)N1CCC(N2CCN3C(=O)N(c4ccccc4)C[C@H]3C2)CC1 | 1.35 |
| Cc1ncsc1C(=O)NC1CCN(c2ncccc2C#N)CC1 | 2.68 |

| SMILES | cytotoxicity at 10 µM [%] |
| --- | --- |
| COc1cccc(CN(C)Cc2cc(C#N)ccc2F)c1OC | -5 |
| Cc1nccn1CCCC(=O)N1CCC(Nc2cccnn2)CC1 | -17.3 |
| Cc1ccc(NC(=O)CC2Cn3ncnc3NC2=O)cc1C (centres undefined) | 10.5 |
| Cc1cn2c(n1)CCC(NS(=O)(=O)c1ccc(C)s1)C2 (centres undefined) | 12.9 |
| O=C(O)C(c1cccc2c1OCC2)N1CCC(N2CCSCC2)CC1 (centres undefined) | 6.14 |
| Cn1cc(CCC(=O)N2CCN(Cc3ccncc3)CC2)cn1 | -6.64 |
| CCOc1nn(CC)cc1-c1nnc(SCC)n1C | 1.81 |
| O=C(Nc1ccc2c(ccn2CCN2CCOCC2)c1)c1ccccn1 | 0.425 |
| Cc1ccnc(OCC(=O)N2CCCC2)n1 | -10.2 |
| Fc1ccccc1-c1cccc(C2CCCN(C3CCOCC3)C2)n1 (centres undefined) | 0.22 |
| CCN(C)C[C@@H]1CN(S(=O)(=O)c2ccc(C#N)cc2)C[C@@H]1CO | 13.5 |
| CS(=O)(=O)N1CCN(CC2CC2)c2ncccc2C1 | -152 |
| CN(C)CCO[C@@H]1CC[C@H]2[C@H]1OCCN2C(=O)CCc1ccccc1 | -6.69 |
| O=C(C1CCC1)N1CCn2c(COc3ncccn3)nnc2C1 | 3.09 |
| CCCN1CCCN(C(=O)c2ccc(Oc3cccnc3)cc2)CC1 | -46.9 |
| COc1ccccc1CN1CCCC(Cc2nccnc2N)C1 (centres undefined) | -3.81 |
| CSCC(C)(O)CNc1cccc(F)c1C(C)=O (centres undefined) | 2.19 |
| CC(C)c1nccc([C@H]2C[C@@H]3CCN(Cc4ccco4)C[C@H]3O2)n1 | -5.25 |
| CN(C)C(=O)CN1CCC2(CC1)COC2 | 5.53 |
| N#CCCN(Cc1ccccn1)Cn1cc(Cl)cn1 | 1.49 |
| Cn1cc(S(=O)(=O)N2CCN(S(=O)(=O)c3ccc(Br)s3)CC2)cn1 | 11.8 |
